In ChEMBL document CHEMBL6134769, “Discovery of N-substituted-2-oxoindolin benzoylhydrazines as c-MET/SMO modulators in EGFRi-resistant non-small cell lung cancer” (RSC Med Chem, 2025) one finds inhibition and IC50 data, which are given here for 4 molecules.

In experiment [1] the target is T1, Tyrosine-protein kinase ITK/TSK (Homo sapiens) (UniProt Q08881).
T1 sequence (whole entry): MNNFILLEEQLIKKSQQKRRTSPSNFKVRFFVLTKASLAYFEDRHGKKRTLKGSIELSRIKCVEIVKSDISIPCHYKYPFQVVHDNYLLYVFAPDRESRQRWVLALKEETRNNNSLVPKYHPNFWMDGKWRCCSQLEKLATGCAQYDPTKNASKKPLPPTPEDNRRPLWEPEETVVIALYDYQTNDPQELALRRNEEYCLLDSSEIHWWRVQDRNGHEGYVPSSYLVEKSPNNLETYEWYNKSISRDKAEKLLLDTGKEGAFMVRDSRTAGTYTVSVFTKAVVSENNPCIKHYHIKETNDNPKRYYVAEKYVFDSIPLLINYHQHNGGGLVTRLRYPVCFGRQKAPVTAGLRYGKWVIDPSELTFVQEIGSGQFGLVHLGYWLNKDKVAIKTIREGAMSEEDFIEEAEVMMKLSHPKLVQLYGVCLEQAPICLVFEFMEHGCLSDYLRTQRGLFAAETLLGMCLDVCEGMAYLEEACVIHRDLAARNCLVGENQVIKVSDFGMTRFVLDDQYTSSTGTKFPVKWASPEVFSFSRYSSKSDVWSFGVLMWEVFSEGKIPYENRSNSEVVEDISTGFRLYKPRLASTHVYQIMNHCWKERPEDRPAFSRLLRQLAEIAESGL
The experiment is described as follows: Inhibition of human full-length N-terminal GST-fused ITK (2 to 620 (end)residues) expressed in baculovirus expression system at 20 uM measured after 1 hr in presence of peptide substrate and ATP by off-chip mobility shift assay relative to control. The procedure, abridged: (§1)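 Off-chip mobility shift assay. Product and substrate peptides were separated; activity was taken as P/(P+S). Complete reaction was set as 0% inhibition and enzyme-free background as 100%. Run in triplicate, mean ± SD.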

Experiment [2] has as its target Tyrosine-protein kinase Lck (Homo sapiens) (UniProt P06239). The experiment is described as follows: Inhibition of human full-length N-terminal GST-fused LCK (1 to 509 (end)residues) expressed in baculovirus expression system at 20 uM measured after 1 hr in presence of peptide substrate and ATP by off-chip mobility shift assay relative to control. The procedure, abridged:
as §1

In experiment [3] the target is Epidermal growth factor receptor (Homo sapiens) (UniProt P00533). The experiment is described as follows: Inhibition of human N-terminal GST-fused EGFR cytoplasmic domain (669 to 1210 (end)residues) expressed in baculovirus expression system at 20 uM measured after 1 hr in presence of peptide substrate and ATP by off-chip mobility shift assay relative to control. In outline: as §1

The target of experiment [4] is T2, Tyrosine-protein kinase receptor TYRO3 (Homo sapiens) (UniProt Q06418).
T2 sequence (whole entry): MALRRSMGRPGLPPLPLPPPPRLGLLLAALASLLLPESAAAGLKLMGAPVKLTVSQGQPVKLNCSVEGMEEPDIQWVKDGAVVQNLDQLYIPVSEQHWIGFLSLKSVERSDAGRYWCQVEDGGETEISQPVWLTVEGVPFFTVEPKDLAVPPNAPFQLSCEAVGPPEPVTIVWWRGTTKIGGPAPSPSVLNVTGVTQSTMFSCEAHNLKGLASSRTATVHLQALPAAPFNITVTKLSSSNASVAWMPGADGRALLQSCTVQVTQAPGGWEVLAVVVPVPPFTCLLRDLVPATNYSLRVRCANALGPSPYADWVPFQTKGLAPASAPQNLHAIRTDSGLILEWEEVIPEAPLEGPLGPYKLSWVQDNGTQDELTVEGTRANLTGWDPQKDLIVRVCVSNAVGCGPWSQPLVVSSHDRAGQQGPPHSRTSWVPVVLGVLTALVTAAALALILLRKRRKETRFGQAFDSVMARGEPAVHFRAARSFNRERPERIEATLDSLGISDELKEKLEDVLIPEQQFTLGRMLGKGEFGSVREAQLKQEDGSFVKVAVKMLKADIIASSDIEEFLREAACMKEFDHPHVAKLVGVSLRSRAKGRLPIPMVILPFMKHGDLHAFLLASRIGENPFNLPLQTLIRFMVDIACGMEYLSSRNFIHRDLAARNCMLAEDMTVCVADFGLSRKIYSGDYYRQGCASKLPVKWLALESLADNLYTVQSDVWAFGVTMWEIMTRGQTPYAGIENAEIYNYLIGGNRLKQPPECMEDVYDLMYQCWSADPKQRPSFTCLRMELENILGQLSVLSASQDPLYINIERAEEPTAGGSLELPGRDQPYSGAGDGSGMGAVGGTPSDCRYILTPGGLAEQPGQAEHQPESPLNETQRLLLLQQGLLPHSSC
The experiment is described as follows: Inhibition of human N-terminal GST-fused TYRO3 cytoplasmic domain (453 to 890 (end)residues) expressed in baculovirus expression system at 20 uM measured after 1 hr in presence of peptide substrate and ATP by off-chip mobility shift assay relative to control. In outline:
as §1

The target of experiment [5] is Protein-tyrosine kinase 2-beta (Homo sapiens) (UniProt Q14289). The experiment is described as follows: Inhibition of human full-length N-terminal GST-fused PYK2 (1 to 967 (end)residues) expressed in baculovirus expression system at 20 uM measured after 1 hr in presence of peptide substrate and ATP by off-chip mobility shift assay relative to control. The procedure, abridged: as §1

Experiment [6] deals with Insulin-like growth factor 1 receptor (Homo sapiens) (UniProt P08069). The experiment is described as follows: Inhibition of human N-terminal GST-fused IGF1R cytoplasmic domain (959 to 1367 (end)residues) expressed in baculovirus expression system at 20 uM measured after 1 hr in presence of peptide substrate and ATP by off-chip mobility shift assay relative to control. The procedure, abridged: as §1

A short description of experiment [7]: Inhibition of human full-length N-terminal GST-fused SRC (1 to 536 (end)residues) expressed in baculovirus expression system at 20 uM measured after 1 hr in presence of peptide substrate and ATP by off-chip mobility shift assay relative to control. The procedure, abridged: as §1
Experiment [8] addresses Tyrosine-protein kinase CSK (Homo sapiens) (UniProt P41240). The experiment is described as follows: Inhibition of human full-length N-terminal GST-fused CSK (1 to 450 (end)residues) expressed in baculovirus expression system at 20 uM measured after 1 hr in presence of peptide substrate and ATP by off-chip mobility shift assay relative to control. The procedure, abridged: as §1

Experiment [9] deals with High affinity nerve growth factor receptor (Homo sapiens) (UniProt P04629). The experiment is described as follows: Inhibition of human N-terminal GST-fused TRKA cytoplasmic domain (436 to 790 (end)residues) expressed in baculovirus expression system at 20 uM measured after 1 hr in presence of peptide substrate and ATP by off-chip mobility shift assay relative to control. In outline:
as §1

The nature of experiment [10]: Antiproliferative activity against human PC9-OR cells assessed as reduction in cell viability measured after 72 hrs by MTS assay.
The target in experiment [11] is Vascular endothelial growth factor receptor 2 (Homo sapiens) (UniProt P35968). The experiment is described as follows: Inhibition of human N-terminal GST-fused KDR cytoplasmic domain (790 to 1356 (end)residues) expressed in baculovirus expression system at 20 uM measured after 1 hr in presence of peptide substrate and ATP by off-chip mobility shift assay relative to control. In outline: as §1

The species entered for experiment [12] is Homo sapiens. The experiment is described as follows: Inhibition of human full-length N-terminal His-tagged ABL (2 to 1130 (end)residues) expressed in baculovirus expression system at 20 uM measured after 1 hr in presence of peptide substrate and ATP by off-chip mobility shift assay relative to control. In outline:
as §1

Chain of High affinity nerve growth factor receptor (Homo sapiens) (P04629 33-796 limits assumed): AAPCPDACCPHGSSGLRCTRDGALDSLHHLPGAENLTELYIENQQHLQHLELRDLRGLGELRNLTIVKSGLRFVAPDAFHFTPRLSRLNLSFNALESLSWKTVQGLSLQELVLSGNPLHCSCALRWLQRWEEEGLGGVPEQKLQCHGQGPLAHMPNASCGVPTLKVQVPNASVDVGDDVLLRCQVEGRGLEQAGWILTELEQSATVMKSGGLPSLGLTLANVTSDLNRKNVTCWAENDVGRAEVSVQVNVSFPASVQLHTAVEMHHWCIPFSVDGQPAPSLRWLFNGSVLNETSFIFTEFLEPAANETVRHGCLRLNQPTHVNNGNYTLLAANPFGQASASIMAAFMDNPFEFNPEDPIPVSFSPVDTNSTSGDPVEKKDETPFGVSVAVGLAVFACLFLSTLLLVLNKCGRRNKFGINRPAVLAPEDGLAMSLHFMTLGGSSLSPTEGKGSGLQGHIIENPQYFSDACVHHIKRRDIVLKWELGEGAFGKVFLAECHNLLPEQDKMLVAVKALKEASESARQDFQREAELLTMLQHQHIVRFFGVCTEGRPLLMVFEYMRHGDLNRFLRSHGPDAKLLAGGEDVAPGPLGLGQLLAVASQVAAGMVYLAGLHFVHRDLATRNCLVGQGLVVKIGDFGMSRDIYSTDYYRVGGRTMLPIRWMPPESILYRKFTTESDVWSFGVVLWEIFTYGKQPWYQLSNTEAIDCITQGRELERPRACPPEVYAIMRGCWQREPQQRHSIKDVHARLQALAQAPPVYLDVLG
Chain of Epidermal growth factor receptor (Homo sapiens) (P00533 whole entry, the tested form may be a part): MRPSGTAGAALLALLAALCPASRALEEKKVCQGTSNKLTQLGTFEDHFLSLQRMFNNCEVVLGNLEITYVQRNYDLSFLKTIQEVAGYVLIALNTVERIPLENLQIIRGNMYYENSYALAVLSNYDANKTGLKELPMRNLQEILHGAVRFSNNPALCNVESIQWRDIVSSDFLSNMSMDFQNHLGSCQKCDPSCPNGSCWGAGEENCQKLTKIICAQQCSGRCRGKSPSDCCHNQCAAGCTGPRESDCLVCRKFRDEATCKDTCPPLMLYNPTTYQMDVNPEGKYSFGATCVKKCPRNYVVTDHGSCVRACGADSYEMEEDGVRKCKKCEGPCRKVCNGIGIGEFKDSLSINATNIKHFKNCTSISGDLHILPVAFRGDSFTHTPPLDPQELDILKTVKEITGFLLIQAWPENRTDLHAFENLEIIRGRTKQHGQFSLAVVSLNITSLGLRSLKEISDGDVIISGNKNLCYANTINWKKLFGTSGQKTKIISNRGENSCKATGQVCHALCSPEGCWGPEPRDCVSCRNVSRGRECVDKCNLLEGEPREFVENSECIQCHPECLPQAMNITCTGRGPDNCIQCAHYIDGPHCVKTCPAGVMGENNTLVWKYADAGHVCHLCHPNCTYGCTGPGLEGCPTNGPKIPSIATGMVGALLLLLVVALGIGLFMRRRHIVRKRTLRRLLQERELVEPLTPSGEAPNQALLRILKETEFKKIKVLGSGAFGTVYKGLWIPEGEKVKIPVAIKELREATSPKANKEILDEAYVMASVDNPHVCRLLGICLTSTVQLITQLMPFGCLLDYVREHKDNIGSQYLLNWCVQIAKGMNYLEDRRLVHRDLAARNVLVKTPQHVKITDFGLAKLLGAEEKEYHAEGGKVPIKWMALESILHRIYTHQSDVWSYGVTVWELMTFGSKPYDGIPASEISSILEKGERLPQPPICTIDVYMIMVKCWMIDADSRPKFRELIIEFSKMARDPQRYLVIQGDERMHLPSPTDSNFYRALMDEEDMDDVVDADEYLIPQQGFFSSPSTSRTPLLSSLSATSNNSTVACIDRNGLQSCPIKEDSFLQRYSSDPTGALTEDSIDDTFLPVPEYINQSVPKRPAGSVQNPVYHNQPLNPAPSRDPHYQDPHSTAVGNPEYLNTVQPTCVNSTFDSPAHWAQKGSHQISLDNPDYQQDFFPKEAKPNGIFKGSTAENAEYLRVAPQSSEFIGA
Chain of Protein-tyrosine kinase 2-beta (Homo sapiens) (Q14289 whole entry, looked up, the tested form may be a part): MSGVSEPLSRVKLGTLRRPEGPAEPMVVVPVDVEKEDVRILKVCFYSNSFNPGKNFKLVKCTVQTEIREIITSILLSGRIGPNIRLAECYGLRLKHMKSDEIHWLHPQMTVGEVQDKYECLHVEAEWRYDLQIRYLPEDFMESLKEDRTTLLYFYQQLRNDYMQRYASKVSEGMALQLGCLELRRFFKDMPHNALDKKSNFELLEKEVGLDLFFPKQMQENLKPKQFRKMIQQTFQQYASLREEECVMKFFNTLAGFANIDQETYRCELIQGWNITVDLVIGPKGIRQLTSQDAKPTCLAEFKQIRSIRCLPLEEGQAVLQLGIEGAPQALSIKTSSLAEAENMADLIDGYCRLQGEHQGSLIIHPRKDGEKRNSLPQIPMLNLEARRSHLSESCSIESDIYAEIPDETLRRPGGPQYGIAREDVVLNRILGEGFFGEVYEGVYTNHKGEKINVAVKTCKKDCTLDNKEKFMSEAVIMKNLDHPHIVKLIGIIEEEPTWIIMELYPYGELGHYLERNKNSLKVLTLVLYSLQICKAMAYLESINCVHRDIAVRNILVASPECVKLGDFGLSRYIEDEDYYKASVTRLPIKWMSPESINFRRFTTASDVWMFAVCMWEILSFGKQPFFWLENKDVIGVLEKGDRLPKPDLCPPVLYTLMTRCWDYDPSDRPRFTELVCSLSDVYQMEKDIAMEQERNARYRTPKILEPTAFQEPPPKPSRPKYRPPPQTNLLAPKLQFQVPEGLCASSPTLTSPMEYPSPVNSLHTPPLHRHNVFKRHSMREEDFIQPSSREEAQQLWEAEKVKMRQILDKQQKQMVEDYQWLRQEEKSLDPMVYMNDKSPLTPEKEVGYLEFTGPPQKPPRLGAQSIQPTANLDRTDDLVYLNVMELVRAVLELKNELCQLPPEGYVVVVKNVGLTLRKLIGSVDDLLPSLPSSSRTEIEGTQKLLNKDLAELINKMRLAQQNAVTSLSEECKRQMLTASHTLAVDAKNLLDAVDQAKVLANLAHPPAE
Chain of Tyrosine-protein kinase CSK (Homo sapiens) (P41240 2-450 limits assumed): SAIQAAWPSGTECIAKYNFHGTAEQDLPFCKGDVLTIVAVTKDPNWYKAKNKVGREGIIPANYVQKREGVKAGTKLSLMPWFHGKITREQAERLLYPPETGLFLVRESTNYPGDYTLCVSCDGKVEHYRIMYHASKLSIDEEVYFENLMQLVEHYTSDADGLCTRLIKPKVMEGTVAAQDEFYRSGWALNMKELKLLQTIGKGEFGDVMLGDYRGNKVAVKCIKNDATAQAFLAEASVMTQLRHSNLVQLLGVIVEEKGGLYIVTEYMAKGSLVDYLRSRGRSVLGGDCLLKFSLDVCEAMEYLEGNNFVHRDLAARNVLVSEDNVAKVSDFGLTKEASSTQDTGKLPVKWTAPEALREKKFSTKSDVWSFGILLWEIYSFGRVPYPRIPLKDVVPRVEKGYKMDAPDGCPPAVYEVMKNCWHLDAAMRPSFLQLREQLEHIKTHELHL
Chain of Tyrosine-protein kinase Lck (Homo sapiens) (P06239 2-509 limits assumed): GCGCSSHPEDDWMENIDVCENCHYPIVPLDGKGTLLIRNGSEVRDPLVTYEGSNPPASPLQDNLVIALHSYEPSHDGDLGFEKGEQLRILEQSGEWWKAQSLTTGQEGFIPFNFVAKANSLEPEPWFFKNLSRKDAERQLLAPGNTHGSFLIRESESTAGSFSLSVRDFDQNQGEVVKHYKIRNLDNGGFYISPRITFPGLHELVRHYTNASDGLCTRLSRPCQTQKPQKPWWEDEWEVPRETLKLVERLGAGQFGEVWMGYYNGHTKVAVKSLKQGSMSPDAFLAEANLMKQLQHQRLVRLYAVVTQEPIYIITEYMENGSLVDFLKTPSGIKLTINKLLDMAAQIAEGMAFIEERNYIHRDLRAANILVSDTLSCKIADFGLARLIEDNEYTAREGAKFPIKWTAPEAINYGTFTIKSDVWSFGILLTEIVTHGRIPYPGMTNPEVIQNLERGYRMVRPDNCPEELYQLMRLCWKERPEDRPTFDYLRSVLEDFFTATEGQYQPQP

In the case of `Cc1ccc(NC(=O)CN2C(=O)/C(=N\NC(=O)c3cc(Br)ccc3O)c3ccc(Cl)cc32)cc1`, the inhibition was 58.9% in [1]; 71.5% in experiment [2]; 72.9% in [3]; 51.3% in experiment [4]; 49.7% in experiment [5]; 55.3% in [6]. Also, the inhibition in experiment [7] was determined as 64.3%; in experiment [8], 82.1%; in [9], 66.9%; in experiment [11], 66.6%. In addition, in [10], the IC50 came to 2.27 µM.
For the molecule `Cc1ccc(NC(=O)CN2C(=O)/C(=N\NC(=O)c3cc(Br)ccc3O)c3ccc(Br)cc32)cc1`, the inhibition in experiment [1] stood at 52.8%; in experiment [2], 69.3%; in [3], 70.9%; in [4], 39.3%; in experiment [5], 48.5%; in experiment [12], 63.5%. The inhibition came out at 54% in [6]; 56.5% in experiment [7]; 86.1% in [8]; 64.3% in experiment [9]; 63.5% in experiment [11]. For the same molecule, the IC50 in [10] is 2.08 µM.
With `Cc1ccc(NC(=O)CN2C(=O)/C(=N\NC(=O)c3cc(Br)ccc3O)c3ccccc32)cc1`, the inhibition in experiment [1] was 70.3%; in [2], 84.8%; in experiment [3], 85.2%; in [4], 48.5%; in [5], 49.9%; in experiment [12], 74.9%. For the same molecule, the inhibition in experiment [6] was 80.2%; in experiment [7], 49.3%; in [8], 93.5%; in experiment [9], 80%; in [11] it was 81.4%. Further, in experiment [10], the IC50 worked out at 9.51 µM.
As for `O=C(CN1C(=O)/C(=N\NC(=O)c2cc(Br)ccc2O)c2c(Br)cccc21)Nc1ccc([N+](=O)[O-])cc1`, the inhibition is 56.7% in experiment [1]; 66.8% in [2]; 69.3% in experiment [3]; 46.4% in experiment [4]; 45.1% in experiment [5]; 67.9% in experiment [12]. Besides, the inhibition in experiment [6] worked out at 66%; in [7], 50.7%; in [8] it was 82.9%; in experiment [9], 65.9%; in [11], 61.2%. Besides, in experiment [10], the IC50 turned out to be 4.05 µM.
